Converted amounts (≈) assume the structure as drawn. One block for each compound: values may come before it. The source made the active and inactive calls. The calls are words filed in the database; no cut-off is given here.
Columns and labels:
[1] = tested on: Trichoderma koningii; assay: Antifungal activity against Trichoderma koningii assessed as radial growth at 3% after 48 hrs by poison food technique of Flack relative to control; assay type: functional
Summary of the method: (§1)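 Acetone stock added to molten sterilized PDA to final 0.5–7%, plated in 90 mm dishes with compound-free plates as control. Each plate was inoculated with a 9 mm disc from a 4-day-old culture, incubated at 25 ± 1 °C, and colony diameter measured at 24 h intervals. % inhibition = (control − treatment)/control × 100; three replicates averaged.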

[2] = tested on: Trichoderma koningii; assay: Antifungal activity against Trichoderma koningii assessed as radial growth at 5% after 72 hrs by poison food technique of Flack relative to control; assay type: functional; summary of the method: as §1
[3] = tested on: Trichoderma hamatum; assay: Antifungal activity against Trichoderma hamatum assessed as radial growth at 7% after 24 hrs by poison food technique of Flack; assay type: functional, organism-based
Summary of the method: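 Poisoned-food method: acetone stock mixed into molten sterilized potato dextrose agar to final 0.5, 1, 3, 5 or 7%, poured into 90 mm plates. Plates were inoculated with a 9 mm mycelial disc from a 4-day-old pure culture and incubated at 25 ± 1 °C. Colony diameter (mm) was read every 24 h; mean of three replicates.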

[4] = tested on: Trichoderma hamatum; assay: Antifungal activity against Trichoderma hamatum assessed as radial growth at 7% after 48 hrs by poison food technique of Flack relative to control; assay type: functional; summary of the method: as §1
[5] = tested on: Trichoderma koningii; assay: Antifungal activity against Trichoderma koningii assessed as radial growth at 5% after 48 hrs by poison food technique of Flack relative to control; assay type: functional; summary of the method: as §1
[6] = tested on: Aspergillus niger; assay: Antifungal activity against Aspergillus niger assessed as radial growth at 1% after 72 hrs by poison food technique of Flack relative to control; assay type: functional
[7] = tested on: Trichoderma hamatum; assay: Antifungal activity against Trichoderma hamatum assessed as radial growth at 7% after 72 hrs by poison food technique of Flack relative to control; assay type: functional; summary of the method: as §1
[8] = tested on: Aspergillus niger; assay: Antifungal activity against Aspergillus niger assessed as radial growth at 3% after 48 hrs by poison food technique of Flack relative to control; assay type: functional
[9] = tested on: Aspergillus niger; assay: Antifungal activity against Aspergillus niger assessed as radial growth at 3% after 72 hrs by poison food technique of Flack relative to control; assay type: functional
[10] = tested on: Trichoderma hamatum; assay: Antifungal activity against Trichoderma hamatum assessed as radial growth at 0.5% after 72 hrs by poison food technique of Flack relative to control; assay type: functional
[11] = tested on: Aspergillus niger; assay: Antifungal activity against Aspergillus niger assessed as radial growth at 0.5% after 48 hrs by poison food technique of Flack relative to control; assay type: functional
[12] = tested on: Trichoderma koningii; assay: Antifungal activity against Trichoderma koningii assessed as radial growth at 1% after 24 hrs by poison food technique of Flack relative to control; assay type: functional; summary of the method: as §1
[13] = tested on: Trichoderma koningii; assay: Antifungal activity against Trichoderma koningii assessed as radial growth at 1% after 48 hrs by poison food technique of Flack relative to control; assay type: functional; summary of the method: as §1
[14] = tested on: Trichoderma koningii; assay: Antifungal activity against Trichoderma koningii assessed as radial growth at 0.5% after 48 hrs by poison food technique of Flack relative to control; assay type: functional; summary of the method: as §1
[15] = tested on: Trichoderma hamatum; assay: Antifungal activity against Trichoderma hamatum assessed as radial growth at 1% after 48 hrs by poison food technique of Flack relative to control; assay type: functional
[16] = tested on: Trichoderma hamatum; assay: Antifungal activity against Trichoderma hamatum assessed as radial growth at 7% after 24 hrs by poison food technique of Flack relative to control; assay type: functional; summary of the method: as §1
[17] = tested on: Trichoderma koningii; assay: Antifungal activity against Trichoderma koningii assessed as radial growth at 3% after 24 hrs by poison food technique of Flack relative to control; assay type: functional; summary of the method: as §1
[18] = tested on: Trichoderma koningii; assay: Antifungal activity against Trichoderma koningii assessed as radial growth at 3% after 72 hrs by poison food technique of Flack relative to control; assay type: functional; summary of the method: as §1
[19] = tested on: Aspergillus niger; assay: Antifungal activity against Aspergillus niger; assay type: functional
[20] = tested on: Trichoderma hamatum; assay: Antifungal activity against Trichoderma hamatum assessed as radial growth at 1% after 24 hrs by poison food technique of Flack relative to control; assay type: functional
[21] = tested on: Aspergillus niger; assay: Antifungal activity against Aspergillus niger assessed as radial growth at 5% after 24 hrs by poison food technique of Flack relative to control; assay type: functional
[22] = tested on: Trichoderma koningii; assay: Antifungal activity against Trichoderma koningii assessed as radial growth at 7% after 72 hrs by poison food technique of Flack relative to control; assay type: functional; summary of the method: as §1
[23] = tested on: Aspergillus niger; assay: Antifungal activity against Aspergillus niger assessed as radial growth at 7% after 48 hrs by poison food technique of Flack relative to control; assay type: functional
[24] = tested on: Aspergillus niger; assay: Antifungal activity against Aspergillus niger assessed as radial growth at 5% after 72 hrs by poison food technique of Flack relative to control; assay type: functional
[25] = tested on: Aspergillus niger; assay: Antifungal activity against Aspergillus niger assessed as radial growth at 1% after 48 hrs by poison food technique of Flack relative to control; assay type: functional
[26] = tested on: Trichoderma hamatum; assay: Antifungal activity against Trichoderma hamatum assessed as radial growth at 1% after 72 hrs by poison food technique of Flack relative to control; assay type: functional
[27] = tested on: Trichoderma hamatum; assay: Antifungal activity against Trichoderma hamatum assessed as radial growth at 5% after 24 hrs by poison food technique of Flack relative to control; assay type: functional; summary of the method: as §1
[28] = tested on: Aspergillus niger; assay: Antifungal activity against Aspergillus niger assessed as radial growth at 1% after 24 hrs by poison food technique of Flack relative to control; assay type: functional
[29] = tested on: Trichoderma hamatum; assay: Antifungal activity against Trichoderma hamatum; assay type: functional
[30] = tested on: Trichoderma koningii; assay: Antifungal activity against Trichoderma koningii assessed as radial growth at 0.5% after 24 hrs by poison food technique of Flack relative to control; assay type: functional; summary of the method: as §1
[31] = tested on: Trichoderma koningii; assay: Antifungal activity against Trichoderma koningii assessed as radial growth at 5% after 24 hrs by poison food technique of Flack relative to control; assay type: functional; summary of the method: as §1
[32] = tested on: Trichoderma hamatum; assay: Antifungal activity against Trichoderma hamatum assessed as radial growth at 5% after 72 hrs by poison food technique of Flack relative to control; assay type: functional; summary of the method: as §1
[33] = tested on: Trichoderma koningii; assay: Antifungal activity against Trichoderma koningii assessed as radial growth at 7% after 24 hrs by poison food technique of Flack relative to control; assay type: functional; summary of the method: as §1
[34] = tested on: Trichoderma hamatum; assay: Antifungal activity against Trichoderma hamatum assessed as radial growth at 3% after 48 hrs by poison food technique of Flack relative to control; assay type: functional
[35] = tested on: Trichoderma hamatum; assay: Antifungal activity against Trichoderma hamatum assessed as radial growth at 3% after 72 hrs by poison food technique of Flack relative to control; assay type: functional
[36] = tested on: Trichoderma hamatum; assay: Antifungal activity against Trichoderma hamatum assessed as radial growth at 3% after 24 hrs by poison food technique of Flack relative to control; assay type: functional
[37] = tested on: Trichoderma hamatum; assay: Antifungal activity against Trichoderma hamatum assessed as radial growth at 0.5% after 48 hrs by poison food technique of Flack relative to control; assay type: functional
[38] = tested on: Aspergillus niger; assay: Antifungal activity against Aspergillus niger assessed as radial growth at 0.5% after 24 hrs by poison food technique of Flack relative to control; assay type: functional
[39] = tested on: Trichoderma hamatum; assay: Antifungal activity against Trichoderma hamatum assessed as radial growth at 0.5% after 24 hrs by poison food technique of Flack relative to control; assay type: functional
[40] = tested on: Aspergillus niger; assay: Antifungal activity against Aspergillus niger assessed as radial growth at 5% after 48 hrs by poison food technique of Flack relative to control; assay type: functional
[41] = tested on: Aspergillus niger; assay: Antifungal activity against Aspergillus niger assessed as radial growth at 3% after 24 hrs by poison food technique of Flack relative to control; assay type: functional
[42] = tested on: Trichoderma koningii; assay: Antifungal activity against Trichoderma koningii assessed as radial growth at 1% after 72 hrs by poison food technique of Flack relative to control; assay type: functional; summary of the method: as §1
[43] = tested on: Trichoderma hamatum; assay: Antifungal activity against Trichoderma hamatum assessed as radial growth at 5% after 48 hrs by poison food technique of Flack relative to control; assay type: functional; summary of the method: as §1
[44] = tested on: Trichoderma koningii; assay: Antifungal activity against Trichoderma koningii assessed as radial growth at 7% after 48 hrs by poison food technique of Flack relative to control; assay type: functional; summary of the method: as §1

MIC [19]: 0.35 µg/mL (≈ 1.1 µM)
MIC [29]: 0.025 µg/mL (≈ 0.0783 µM)
SMILES: CCOC(=O)C1=C(C)NC(=S)NC1c1ccc(N(C)C)cc1 (stereo not drawn)
inhibition (INH) [1]: 18.75%
inhibition (INH) [2]: 88.29%
Activity [3]: Active
inhibition (INH) [4]: 100%
inhibition (INH) [5]: 86.21%
inhibition (INH) [6]: 0%
inhibition (INH) [7]: 97.57%
inhibition (INH) [8]: 40%
inhibition (INH) [9]: 51.98%
inhibition (INH) [10]: 8.39%
inhibition (INH) [11]: 0%
inhibition (INH) [12]: 3.84%
inhibition (INH) [13]: 0%
inhibition (INH) [14]: 0%
inhibition (INH) [15]: 12.4%
inhibition (INH) [16]: 100%
inhibition (INH) [17]: 41.69%
inhibition (INH) [18]: 15.77%
inhibition (INH) [20]: 21.42%
inhibition (INH) [21]: 100%
inhibition (INH) [22]: 91.1%
inhibition (INH) [23]: 100%
inhibition (INH) [24]: 78.39%
inhibition (INH) [25]: 0%
inhibition (INH) [26]: 13.9%
inhibition (INH) [27]: 100%
inhibition (INH) [28]: 13.6%
inhibition (INH) [30]: 0%
inhibition (INH) [31]: 92.3%
inhibition (INH) [32]: 96.68%
inhibition (INH) [33]: 100%
inhibition (INH) [34]: 74.44%
inhibition (INH) [35]: 40.39%
inhibition (INH) [36]: 75%
inhibition (INH) [37]: 5.25%
inhibition (INH) [38]: 0%
inhibition (INH) [39]: 8.92%
inhibition (INH) [40]: 100%
inhibition (INH) [41]: 30%
inhibition (INH) [42]: 0%
inhibition (INH) [43]: 100%
inhibition (INH) [44]: 95.31%

MIC [19]: 0.025 µg/mL (≈ 0.0855 µM)
MIC [29]: 0.025 µg/mL (≈ 0.0855 µM)
SMILES: CCOC(=O)C1=C(C)NC(=S)NC1c1ccccc1O (stereo not drawn)
inhibition (INH) [1]: 4.18%
inhibition (INH) [2]: 88.33%
Activity [3]: Active
inhibition (INH) [4]: 100%
inhibition (INH) [5]: 91.4%
inhibition (INH) [6]: 0%
inhibition (INH) [7]: 98.35%
inhibition (INH) [8]: 38.16%
inhibition (INH) [9]: 23.37%
inhibition (INH) [10]: 0%
inhibition (INH) [11]: 0%
inhibition (INH) [12]: 12.35%
inhibition (INH) [13]: 0%
inhibition (INH) [14]: 0%
inhibition (INH) [15]: 51.46%
inhibition (INH) [16]: 100%
inhibition (INH) [17]: 50.39%
inhibition (INH) [18]: 32.71%
inhibition (INH) [20]: 49.73%
inhibition (INH) [21]: 62.46%
inhibition (INH) [22]: 91.05%
inhibition (INH) [23]: 61.83%
inhibition (INH) [24]: 31.92%
inhibition (INH) [25]: 0%
inhibition (INH) [26]: 38.22%
inhibition (INH) [27]: 100%
inhibition (INH) [28]: 20.12%
inhibition (INH) [30]: 0%
inhibition (INH) [31]: 100%
inhibition (INH) [32]: 97.52%
inhibition (INH) [33]: 100%
inhibition (INH) [34]: 80.94%
inhibition (INH) [35]: 76.44%
inhibition (INH) [36]: 81.13%
inhibition (INH) [37]: 6.18%
inhibition (INH) [38]: 0%
inhibition (INH) [39]: 26.41%
inhibition (INH) [40]: 50%
inhibition (INH) [41]: 54.95%
inhibition (INH) [42]: 14.37%
inhibition (INH) [43]: 100%
inhibition (INH) [44]: 93.75%
